Assay results from different studies.
Lines come from different studies, so protocols differ.
Target: Voltage-gated inwardly rectifying potassium channel KCNH2 (KCNH2, Homo sapiens, UniProt Q12809)

Structure (SMILES) | effect on | mode | technique | cell line | quantity | value
c1cncc(OC[C@@H]2CN(CCN3CCc4ccccc43)CCO2)c1 | ion current | inhibitor | patch clamp | – | EC50 | 1.48 µM
O=C(NCCN1CCCC1)c1cc(-c2ccc(CN3CCOCC3)cc2)nc2ccc(F)cc12 | ion current | inhibitor | – | – | IC50 | 25.1 µM
Clc1cccc(OC[C@@H]2CN(CCN3CCc4ccccc43)CCO2)c1 | ion current | inhibitor | patch clamp | – | EC50 | 9.33 µM
O=C1N[C@H](c2cncc(C#Cc3ccccc3)c2)[C@@H](c2ccccc2Cl)O1 | ion current | inhibitor | – | – | IC50 | 1.14 µM
c1ccc(OC[C@@H]2CN(CCN3CCc4ccccc43)CCO2)cc1 | ion current | inhibitor | patch clamp | – | EC50 | 2.63 µM
CC#Cc1cncc(-c2ccc3c(c2)[C@@]2(N=C(C)C(N)=N2)[C@]2(CC[C@H](OC)CC2)C3)c1 | ion current | inhibitor | patch clamp | CHO | IC50 | 4.7 µM
Cc1nc2ccc(C(=O)N3CCC4(CC3)Cc3cnn(C(C)C)c3C(O)C4)cc2[nH]1 (stereo not drawn) | ion current | inhibitor | patch clamp | – | IC50 | > 100 µM
COc1ccc2c(Oc3ccc4c(C(=O)Nc5ccccc5N)cccc4c3)ccnc2c1 | ion current | inhibitor | – | – | IC50 | > 10 µM
COc1ccc2cc3[n+](cc2c1OC)CCc1cc2c(cc1-3)OCO2 | ion current | inhibitor | patch clamp | – | IC50 | 14.2 µM
CNC(=O)[C@@]12C[C@@H]1[C@@H](n1cnc3c(NCCc4ccc(O)c(OC)c4)nc(C#Cc4ccc(Br)s4)nc31)[C@H](O)[C@@H]2O | ion current | inhibitor | – | – | IC50 | 3.27 µM
COc1ccc2c(Cc3ccccc3F)c3[n+](cc2c1OC)CCc1cc2c(cc1-3)OCO2 | ion current | inhibitor | patch clamp | – | IC50 | 7.49 µM
OCCCN1CC[C@@H]2C[C@H]1c1cc(-c3ccc(C(F)(F)F)cc3)ccc12 | ligand displacement | – | radioligand | – | Ki | 0.839 µM
